Laboratory results as given in ChEMBL document CHEMBL1138043, “Exploration of orally available calpain inhibitors 2: peptidyl hemiacetal derivatives” (J Med Chem, 2006).
Values after ≈ are worked out from the molar mass of the structure shown. Active and inactive are the calls of the source. No cut-off for these calls is given here.

Columns and labels:
[1] = Metabolic stability in human hepatic S9 fraction after 0.5 hrs; assay type: ADME; settings: liver S9 fraction, read-out: Stability
Outline: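 Compound at 5 µM final (added in acetonitrile) was incubated with human hepatic S9 in 50 mM potassium phosphate pH 7.4. An NADPH-generating system was present (3 mM MgCl2, 1 mM NADP+, 5 mM glucose-6-phosphate, 1 U/mL G6PDH). Incubation ran 30 min at 37 °C and was quenched with acetonitrile. Residual parent was measured by LC-UV or LC-MS/MS, n = 1.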

[2] = target: T1, Calpain-2 catalytic subunit (Sus scrofa, UniProt P43367); assay: Inhibition of porcein kidney m calpain
T1 sequence (P43367 whole entry): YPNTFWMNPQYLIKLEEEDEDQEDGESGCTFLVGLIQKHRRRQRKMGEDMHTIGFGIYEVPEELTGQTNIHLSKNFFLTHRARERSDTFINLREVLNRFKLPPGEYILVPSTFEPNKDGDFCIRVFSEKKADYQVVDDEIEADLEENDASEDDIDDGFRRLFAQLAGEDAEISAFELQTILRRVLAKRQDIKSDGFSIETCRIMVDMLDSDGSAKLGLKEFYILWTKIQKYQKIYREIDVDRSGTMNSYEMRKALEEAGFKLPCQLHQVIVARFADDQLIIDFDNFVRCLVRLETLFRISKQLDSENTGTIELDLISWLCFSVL
Outline: (§1)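 Casein substrate at 0.5 mg/mL in 50 mM Tris-HCl pH 7.4 with 20 mM dithiothreitol and 1.0 nmol enzyme. Inhibitors were added in DMSO. Reaction was started with 20 mM CaCl2; blank wells received 1 mM EDTA instead. Incubation ran 60 min at 30 °C. Percent inhibition came from OD differences. IC50 is the mean of two independent determinations.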

[3] = Aqueous solubility at pH 7 at 25 degreeC; assay type: physicochemical
[4] = Apparent permeability from apical to basolateral side of the Caco-2 cell; assay type: ADME, cell-based; settings: human
[5] = Lipophilicity, log D of the compound; assay type: physicochemical; settings: octanol/water
[6] = AUC (0-infinity) in Sprague-Dawley rat at 3 mg/kg, iv; assay type: ADME, organism-based; set-up: time infinity, dose 3 mg/kg, route intravenous; settings: plasma
Outline: (§2)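 Male Sprague-Dawley rats (200-250 g), single dose. Oral dosing as a suspension in 0.5% carboxymethyl cellulose; iv dosing at 10 mg/mL in 60% poly(ethylene glycol)/40% water. Plasma was taken from abdominal aorta blood under isoflurane at 0.1 (iv only), 0.25, 0.5, 1, 2, 4 and 8 h, with n = 4 or 5 per time point. Samples underwent solid-phase extraction and LC-MS/MS (MRM). Values are mean ± SD.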

[7] = AUC (0-infinity) in Sprague-Dawley rat at 500 mg/kg, po; assay type: ADME, organism-based; set-up: time infinity, dose 500 mg/kg, route oral; settings: plasma; outline: as §2
[8] = Cmax in Sprague-Dawley rat at 500 mg/kg, po; assay type: ADME, organism-based; set-up: dose 500 mg/kg, route oral; settings: in vivo; outline: as §2
[9] = Tmax in Sprague-Dawley rat at 500 mg/kg, po; assay type: ADME, organism-based; set-up: dose 500 mg/kg, route oral; settings: in vivo; outline: as §2
[10] = Terminal half life in Sprague-Dawley rat at 3 mg/kg, iv; assay type: ADME, organism-based; set-up: dose 3 mg/kg, route intravenous; settings: in vivo; outline: as §2
[11] = Volume of distribution in Sprague-Dawley rat at 3 mg/kg, iv; assay type: ADME, organism-based; set-up: dose 3 mg/kg, route intravenous; settings: in vivo, read-out: Vdss; outline: as §2
Rattus norvegicus [12] = assay: Neuroprotective activity in Sprague-Dawley rat ischemia-reperfusion model measured as cell density in retinal ganglion cell layer at 500 mg/kg, po; assay type: functional, organism-based; set-up: dose 500 mg/kg
Outline: (§3)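 Male Sprague-Dawley rats (150-250 g) received oral doses as a suspension in 0.5% CMC, 15 min before ischemia and again after reperfusion. Controls received vehicle. HE-stained nuclei in the ganglion cell layer 1-2 mm from the optic disk were counted over a 250 µm width at three sites. Comparison by Student t-test.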

[13] = Clearance in Sprague-Dawley rat at 3 mg/kg, iv; assay type: ADME, organism-based; set-up: dose 3 mg/kg, route intravenous; settings: in vivo; outline: as §2
[14] = Oral bioavailability in Sprague-Dawley rat; assay type: ADME, organism-based; settings: in vivo; outline: as §2
[15] = target: T2, Calpain-1 catalytic subunit (Homo sapiens, UniProt P07384); assay: Inhibition of human erythrocyte mu calpain; outline: as §1
T2 sequence (P07384 whole entry): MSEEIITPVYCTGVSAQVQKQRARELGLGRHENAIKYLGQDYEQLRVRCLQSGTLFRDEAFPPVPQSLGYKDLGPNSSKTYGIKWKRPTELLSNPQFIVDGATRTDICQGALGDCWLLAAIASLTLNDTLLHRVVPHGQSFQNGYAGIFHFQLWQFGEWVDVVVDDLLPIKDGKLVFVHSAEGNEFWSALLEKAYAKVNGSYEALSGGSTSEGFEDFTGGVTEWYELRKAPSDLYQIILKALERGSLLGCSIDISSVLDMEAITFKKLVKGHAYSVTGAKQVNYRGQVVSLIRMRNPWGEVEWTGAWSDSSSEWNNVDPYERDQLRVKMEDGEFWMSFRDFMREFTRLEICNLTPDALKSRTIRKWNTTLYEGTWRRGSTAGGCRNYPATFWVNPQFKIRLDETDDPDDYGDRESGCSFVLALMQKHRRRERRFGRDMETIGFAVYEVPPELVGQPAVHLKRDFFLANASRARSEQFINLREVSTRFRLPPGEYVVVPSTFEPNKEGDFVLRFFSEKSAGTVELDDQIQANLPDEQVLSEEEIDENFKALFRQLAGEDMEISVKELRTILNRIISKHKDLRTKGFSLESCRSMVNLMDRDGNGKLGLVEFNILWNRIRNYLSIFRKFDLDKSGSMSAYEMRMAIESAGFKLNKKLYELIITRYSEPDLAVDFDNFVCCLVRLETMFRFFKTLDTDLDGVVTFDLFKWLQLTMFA

[16] = AUC (0-infinity) in Sprague-Dawley rat at 10 mg/kg, po; assay type: ADME, organism-based; set-up: time infinity, dose 10 mg/kg, route oral; settings: plasma; outline: as §2
[17] = Cmax in Sprague-Dawley rat at 10 mg/kg, po; assay type: ADME, organism-based; set-up: dose 10 mg/kg, route oral; settings: in vivo; outline: as §2
[18] = Tmax in Sprague-Dawley rat at 10 mg/kg, po; assay type: ADME, organism-based; set-up: dose 10 mg/kg, route oral; settings: in vivo; outline: as §2
Rattus norvegicus [19] = assay: Neuroprotective activity in Sprague-Dawley rat ischemia-reperfusion model measured as cell density in retinal ganglion cell layer at 100 mg/kg, po relative to control; assay type: functional; outline: as §3
Rattus norvegicus [20] = assay: Neuroprotective activity in Sprague-Dawley rat ischemia-reperfusion model measured as cell density in retinal ganglion cell layer at 30 mg/kg, po relative to control; assay type: functional, organism-based; set-up: dose 30 mg/kg; outline: as §3

| remaining at 0.5 h [1] | IC50 [2] | solubility [3] | AUC(0-inf) [6] | half-life [10] | Vd [11] | clearance [13] | bioavailability [14] | IC50 [15] | SMILES | other results |
| --- | --- | --- | --- | --- | --- | --- | --- | --- | --- | --- |
| 3% | 49 nM | 100 µg/mL (≈ 268 µM) | 1.5 µM·h | 42 min | 6.1 L/kg | 89 mL/min/kg | 18% | – | CC(C)C[C@@H](C=O)NC(=O)[C@@H](NS(=O)(=O)c1ccc(F)cc1)C(C)C | Papp A→B [4]: 2.6 ×10⁻⁶ cm/s; logD [5]: 1.7; AUC(0-inf) [7]: 45 µM·h; Cmax [8]: 9.4 µM; Tmax [9]: 60 min; Activity (Rattus norvegicus [12]): Active |
| 25% | – | 5.3 µg/mL (≈ 11.2 µM) | – | – | – | – | – | – | CCCCNC(=O)C(=O)[C@H](CC(C)C)NC(=O)[C@@H](NS(=O)(=O)c1ccc(F)cc1)C(C)C | – |
| – | > 100000 nM | – | – | – | – | – | – | > 100000 nM | CC(C)C[C@@H](C#N)NC(=O)[C@@H](NS(=O)(=O)c1ccc(F)cc1)C(C)C | – |

More lines, now with the values behind:

| SMILES | remaining at 0.5 h [1] | IC50 [2] | solubility [3] | AUC(0-inf) [6] | half-life [10] | Vd [11] | clearance [13] | bioavailability [14] | IC50 [15] | other results |
| --- | --- | --- | --- | --- | --- | --- | --- | --- | --- | --- |
| CC(C)C[C@@H](/C=N/NC(=O)CN(C)C)NC(=O)[C@@H](NS(=O)(=O)c1ccc(F)cc1)C(C)C | 64% | – | – | – | – | – | – | – | – | – |
| CC(C)C[C@H](NC(=S)Nc1ccccc1)C(=O)N[C@H]1CCOC1O (stereo partly specified) | 100% | 190 nM | – | 2.6 µM·h | 114 min | 2.3 L/kg | 55 mL/min/kg | 66% | 86 nM | AUC(0-inf) [16]: 5.7 µM·h; Cmax [17]: 5.6 µM; Tmax [18]: 15 min; Activity (Rattus norvegicus [19]): 6.38; Activity (Rattus norvegicus [20]): inactive |
| CC(C)[C@H](NS(=O)(=O)c1ccc(F)cc1)C(=O)N[C@H]1CCOC1O (stereo partly specified) | 79% | 2600 nM | 1500 µg/mL (≈ 4160 µM) | – | – | – | – | – | 880 nM | – |
